A selection: hits, their analogues and other compounds. The true share with any hit is near 2.3%.
LMPTP inh – LMPTP phosphatase inhibitors, primary screen, biochemical, fluorescence intensity, uHTS. recombinant LMPTP-A, OMFP fluorogenic substrate. inhibition, % at 20 µM. hit rate 0.22% among 360,000. AID 651560, 2012;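 active = compounds that cut the enzyme signal by at least half of the control window in the single-dose screen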;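 also: plate controls were DMSO wells with enzyme plus substrate for no effect and substrate without enzyme for full effect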
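Test system – LMPTP-A phosphatase enzyme · Quantity – 0.625 nM LMPTP-A final · Reagent – OMFP substrate, 400 µM final · Dosing – one test concentration per compound, 20 µM, with 3% DMSO overall · Timing – 50 min enzyme reaction at room temperature, protected from light · Detection – fluorescence intensity · Controls – substrate-only low control, DMSO enzyme-plus-substrate high control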
DNMT1 inh – human DNMT1 methyltransferase inhibitors, primary screen, biochemical, molecular beacon, fluorescence, HinP1I cleavage, uHTS. DNA (cytosine-5)-methyltransferase 1 (Homo sapiens), P26358. inhibition (reported as % activation of signal), % at 10 µM. hit rate 0.83% among 360,000. AID 588458, 2011; in the data active = inhibition above about 50%
SUMO1 PPI mod – modulators of SUMO1 protein-protein interactions, primary screen, biochemical, uHTS | hit rate 0.33% among 360,000 | SUMO1 binding to a labelled peptide, TR-FRET, 1 h | AID 602429, 2012 | inhibition, % at 20 µM | Small ubiquitin-related modifier 1 (Homo sapiens), P63165; in the data active = inhibition above about 37%
Target sequence (P63165 whole entry, looked up): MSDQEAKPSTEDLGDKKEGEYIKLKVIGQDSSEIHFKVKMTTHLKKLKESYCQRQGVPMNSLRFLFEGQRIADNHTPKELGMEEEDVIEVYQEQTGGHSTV
STEP block – STEP phosphatase inhibitors, primary screen, biochemical, fluorescence intensity, uHTS. Tyrosine-protein phosphatase non-receptor type 5 (Homo sapiens), P54829. recombinant STEP, OMFP fluorogenic substrate. inhibition, % at 20 µM. hit rate 0.25% among 360,000. AID 588621, 2011;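 active = inhibition at 20 µM, scaled per plate between control wells, above about 37%, limit read from the data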;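 also: 0% = DMSO with enzyme and substrate and 100% = substrate only without enzyme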
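Also added – OMFP at 25 µM · Test system – STEP tyrosine phosphatase · Technique – FITC-channel fluorescence of OMFP product · Schedule – 20 min at room temperature, dark · Evaluation – control-normalized % inhibition with plate pattern correction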
Rpn11 block – Rpn11 (PSMD14) deubiquitinase inhibitors, primary screen, biochemical, fluorescence polarization, uHTS | 26S proteasome non-ATPase regulatory subunit 14 (Homo sapiens), O00487 | human 26S proteasome, Ub4-pepOG fluorescence polarization; 20S core pre-blocked with epoxomicin | inhibition, % at 20 µM | hit rate 0.59% among 360,000 | AID 588493, 2011;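 active = inhibition at 20 µM, scaled to each plate's controls, above about 33%, limit read from the data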
Scp-1 inhibitor – Scp-1 phosphatase inhibitors, primary screen, biochemical, colorimetric, uHTS; Carboxy-terminal domain RNA polymerase II polypeptide A small phosphatase 1 (Homo …; Recombinant Scp1, phosphopeptide, malachite green phosphate absorbance; inhibition, % at 20 µM; hit rate 0.88% among 340,000; AID 493091, 2011;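 active = inhibition above about 50% at 20 µM, limit read from the data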;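 also: plate controls were DMSO wells with enzyme for no effect and wells lacking enzyme for full effect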
Target sequence (Q9GZU7 76-261 limits assumed): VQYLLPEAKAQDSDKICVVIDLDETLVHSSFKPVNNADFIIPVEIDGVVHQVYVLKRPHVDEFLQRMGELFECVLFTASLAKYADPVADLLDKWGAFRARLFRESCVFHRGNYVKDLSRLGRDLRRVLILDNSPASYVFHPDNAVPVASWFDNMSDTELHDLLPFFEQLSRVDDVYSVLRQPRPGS
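System: SCP-1 catalytic domain; Reagent: Phospho 17-mer peptide substrate; Doses: one concentration, 20 µM, with 1.0% DMSO; Incubation: 45 min room-temperature reaction, 5 min colour, 30 min stabiliser; Signal: Phosphate-binding colour reagent, absorbance read at 630 nm.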
Numbers without * were called inactive; nt = not tested or not shown.

SMILES	LMPTP inh	DNMT1 inh	SUMO1 PPI mod	STEP block	Rpn11 block	Scp-1 inhibitor
CCc1cc(C(=O)NC2CCCN(Cc3ccccc3F)C2)n(C)n1 (configuration not stated)	0	1	5	-2	-4	-5
CC[C@]12C(=O)N(C)C[C@H]([C@@H]3C(=O)N(C)C(=O)[C@@H]31)N2C(=O)c1ccc(Cl)cc1	0	1	0	-3	2	-2
Cc1cc2nc3c(=O)[nH]c(=O)[nH]c3nc2c([N+](=O)[O-])c1N	10	111*	100*	-9	-129	72*
COc1ccc(CCNS(=O)(=O)c2cn(C)cn2)cc1OC	0	1	-3	-2	6	9
CCOC(=O)c1ccc(Nc2sc(C(=O)c3cccc([N+](=O)[O-])c3)c(N)c2C#N)cc1	0	-11	53*	-2	-5	1
Nc1c(C(=O)NCC2CCCO2)sc2nc3c(c(-c4ccco4)c12)CC/C3=C\c1ccco1 (configuration not stated)	70*	101*	69*	37*	-7	81*
O=C(/C=C/c1ccc(Br)o1)OCc1nc2ccsc2c(=O)[nH]1	76*	104*	120*	89*	nt	86*
COCCNC(=S)NC1CC2CCCC(C1)N2Cc1cccs1 (configuration not stated)	-1	2	0	-3	3	-1
C[C@@H]1CN([C@H](C)CO)C(=O)c2cc(C#Cc3ccccc3F)cnc2O[C@@H]1CN(C)S(=O)(=O)c1ccccc1F	-2	2	4	2	-4	nt
CCN(CC)c1ccc(NC(=O)CSc2ccsc2[N+](=O)[O-])c(C)c1	2	53*	-6	5	-10	19
Cc1cc(S(=O)(=O)N2CCCC(N3CCOCC3)C2)c(C)cc1Cl (configuration not stated)	0	-7	-3	-1	-1	-7
N#CC(C#N)=C1NC(N)=C(C#N)C(c2ccccc2)=C1C#N	3	-3	41*	2	31	nt
Cc1c(O)ccc2c(CN3CCN(Cc4ccccc4)CC3)cc(=O)oc12	-2	2	-10	-2	15	2
CCCC(=O)Nc1ccc2nc(SCC(=O)N3CCCC3)sc2c1	-2	1	-2	1	2	-7
O=C1/C(=C\c2cc([N+](=O)[O-])ccc2O)SC(=S)N1Cc1ccc(Cl)cc1	4	57*	19	-18	nt	-20
CCCN1CCN(C(=O)Cn2cnc3sc(C)c(S(=O)(=O)N4CCC(C)CC4)c3c2=O)CC1	-1	16	48*	-2	-2	-6
c1ccc(-c2nc(NCc3cccnc3)c3ccccc3n2)cc1	58*	-3	6	1	-5	-4
CSc1nc(COC(=O)NC(C)C)c(COC(=O)NC(C)C)n1Cc1ccccc1	0	-1	1	-1	-5	nt
O=C(NCCN1CCCC1=O)C1CCC(=O)N(CCc2cccc(F)c2)C1 (configuration not stated)	0	1	44*	2	2	-7
CNC(=S)NNC(=O)c1c(C)nc2cc(C)ccn12	-1	-1	5	-1	6	-3
Cc1ccc(C)c(S(=O)(=O)N2CCCOC2CNC(=O)C(=O)NCCc2ccccc2)c1 (configuration not stated)	0	-3	0	2	-1	-5
Cc1nc2cc(NC(=O)N3CCN(c4ccccn4)CC3)ccc2o1	5	0	0	-3	-1	-8
O=C(COC(=O)c1c2c(nc3ccccc13)/C(=C/c1ccco1)CC2)NC1CCCC1	48	86*	18	18	35	78*
Cc1ccc(O)c(N=CC2=C(O)c3ccccc3C2=O)c1	4	57*	15	2	11	-10
O=C(Nc1ccc(-n2nncc2-c2ccco2)cc1)c1cc2ccccc2oc1=O	20	112*	57*	45*	nt	35

Screening data as filed in PubChem BioAssay.
